The test system of experiment [1] is NCI-H460. As to the kind of experiment: Anticancer activity against paclitaxel resistant variant human H460 cells. In kind it is functional, cell-based. The method, boiled down: (§1)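 H460 and the paclitaxel-resistant, P-gp-overexpressing H460taxR line were grown in RPMI 1640 with 10% heat-inactivated FCS, penicillin and streptomycin, at 37 C in 5% CO2. Cells were seeded in 96-well plates, dosed next day from DMSO stocks (DMSO <1%, matched DMSO control), and stained with sulforhodamine B at 72 h. IC50 came from four-parameter logistic fits; at least three experiments.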

Experiment [2] relates to NCI-H460. The experiment in a line: Anticancer activity against human H460 cells. Type of experiment: functional, cell-based. The method, boiled down:
as §1

A short description of experiment [3]: Anticancer activity against human NHFB cells. Type of experiment: ADME, cell-based. The method, boiled down:
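Normal human fibroblasts (NHFB) were kept in DMEM with 10% heat-inactivated FCS, penicillin and streptomycin, at 37 C in 5% CO2. They were seeded in 96-well plates and treated next day, with DMSO below 1% and a matched DMSO control. Sulforhodamine B readout was at 72 h, with viability taken relative to control. IC50 came from four-parameter logistic fits; unreached values were recorded as >100 µM because of the solubility/DMSO limit.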

Molecules are shown by their SMILES. A value given as a limit tells only on which side of the number the result lay.

On to `COc1ccc(/C=C2/S/C(=N/c3ccccc3C)NC2=O)cc1`, for which the figures for the 50% inhibitory concentration (IC50) (in the experiment on NCI-H460 [1]; with NCI-H460 [2]; in experiment [3]) were 1700 nM, 1780 nM and 195000 nM, respectively.

On to `O=C1N/C(=N\c2ccc(Cl)cc2)S/C1=C/c1ccccc1O`, for which the half-maximal inhibitory concentration (IC50) (usually the concentration that gives 50% inhibition) is 1180 nM with NCI-H460 [1], 1850 nM with NCI-H460 [2] and > 100000 nM in experiment [3].

Regarding `CN(C)c1ccc(/C=C2/SC(=Nc3ccccc3)NC2=O)cc1`, the figures for the concentration for half-maximal inhibition (IC50) (with NCI-H460 [1]; in the experiment on NCI-H460 [2]; in experiment [3]) were 210 nM, 500 nM and > 100000 nM, respectively.

For `CN(C)c1ccc(/C=C2/S/C(=N/c3ccc(Cl)cc3)NC2=O)cc1`, the 50% inhibitory concentration (IC50) in the experiment on NCI-H460 [1] is 2930 nM; with NCI-H460 [2], 2890 nM; in experiment [3] it was > 100000 nM.

`COc1ccc(N=C2NC(=O)/C(=C\c3ccc(N(C)C)cc3)S2)cc1`: the results for the 50% inhibitory concentration (IC50) (in the experiment with NCI-H460 [1]; in the experiment with NCI-H460 [2]; in experiment [3]) were 1600 nM, 2520 nM and > 100000 nM, respectively.

As for `CC(=O)Nc1ccc(/C=C2/S/C(=N/c3cccc(Cl)c3)NC2=O)cc1`, the values for the concentration for half-maximal inhibition (IC50) (in the experiment with NCI-H460 [1]; with NCI-H460 [2]; in experiment [3]) were 1250 nM, 1190 nM and > 100000 nM, respectively.

`CN(C)c1ccc(/C=C2/SC(=Nc3ccc(O)cc3)NC2=O)cc1`: the concentration for half-maximal inhibition (IC50) in the experiment on NCI-H460 [1] is 1080 nM; in the experiment on NCI-H460 [2], 1320 nM; in experiment [3], > 100000 nM.

In the case of `Cc1ccccc1/N=C1\NC(=O)/C(=C\c2ccc(N(C)C)cc2)S1`, the values for the concentration for half-maximal inhibition (IC50) (in the experiment with NCI-H460 [1]; in the experiment on NCI-H460 [2]; in experiment [3]) were 540 nM, 650 nM and > 100000 nM, respectively.

Regarding `CN(C)c1ccc(/C=C2/SC(=Nc3ccccc3Cl)NC2=O)cc1`, the IC50 was 880 nM in the experiment on NCI-H460 [1], 730 nM in the experiment on NCI-H460 [2] and > 100000 nM in experiment [3].

With `Cc1ccc(N=C2NC(=O)/C(=C\c3ccc(N(C)C)cc3)S2)cc1`, the IC50 with NCI-H460 [1] is 820 nM; in the experiment on NCI-H460 [2] it was 940 nM; in experiment [3], > 100000 nM.

These data come from ChEMBL document CHEMBL1142338, “Design, synthesis, cytoselective toxicity, structure-activity relationships, and pharmacophore of thiazolidinone derivatives targeting drug-resistant lung cancer cells” (J Med Chem, 2008).
